Experiments:
[1] = test system: Candida albicans; assay: Antifungal activity against Candida albicans SKF 2270 assessed as growth inhibition by agar dilution method; format: functional
[2] = test system: Cryptococcus neoformans; assay: Antifungal activity against Cryptococcus neoformans 103 assessed as growth inhibition by agar dilution method; format: functional
[3] = test system: Trichophyton mentagrophytes; assay: Antifungal activity against Trichophyton mentagrophytes A-280 USPHS assessed as growth inhibition by agar dilution method; format: functional
[4] = test system: Trichophyton rubrum; assay: Antifungal activity against Trichophyton rubrum 252 CSTM assessed as growth inhibition by agar dilution method; format: functional
[5] = test system: Microsporum canis; assay: Antifungal activity against Microsporum canis VM-200 USPHS assessed as growth inhibition by agar dilution method; format: functional
[6] = test system: Nannizzia gypsea; assay: Antifungal activity against Microsporum gypseum 153 CSTM assessed as growth inhibition by agar dilution method; format: functional
[7] = test system: Histoplasma capsulatum; assay: Antifungal activity against Histoplasma capsulatum RNSH Hi-70 1/2 assessed as growth inhibition by agar dilution method; format: functional
[8] = test system: Staphylococcus aureus; assay: Antibacterial activity against Staphylococcus aureus ATCC 6538 assessed as growth inhibition after 24 hrs by dilution tube method; format: functional; conditions: ATCC 6538, 24 h
Summary of the method: (§1)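 Broth tube dilution in Tryptone Soya Broth, duplicate tubes at each concentration. MIC (μg/ml) was the highest dilution preventing visible growth. Nitrofurantoin run under the same conditions.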

[9] = test system: Enterococcus faecalis; assay: Antibacterial activity against Streptococcus faecalis ATCC 10541 assessed as growth inhibition after 24 hrs by dilution tube method; format: functional; conditions: ATCC 10541, 24 h; summary of the method: as §1
[10] = test system: Pseudomonas aeruginosa; assay: Antibacterial activity against Pseudomonas aeruginosa ATCC 10145 assessed as growth inhibition after 24 hrs by dilution tube method; format: functional; conditions: ATCC 10145, 24 h; summary of the method: as §1
[11] = test system: Klebsiella pneumoniae; assay: Antibacterial activity against Klebsiella pneumoniae ATCC 10031 assessed as growth inhibition after 24 hrs by dilution tube method; format: functional; conditions: ATCC 10031, 24 h; summary of the method: as §1
[12] = test system: Salmonella typhi; assay: Antibacterial activity against Salmonella typhi 115 assessed as growth inhibition after 24 hrs by dilution tube method; format: functional, Salmonella enterica subsp. enterica serovar Typhi; conditions: Salmonella enterica, 115, 24 h
Summary of the method: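 Dilution tube method in Tryptone Soya Broth; MIC (μg/ml) taken as highest dilution preventing visible growth; duplicates at every concentration; nitrofurantoin reference run under same conditions.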

[13] = test system: Agrobacterium tumefaciens; assay: Antibacterial activity against Agrobacterium tumefaciens NRRL B-36 assessed as growth inhibition after 24 hrs by dilution tube method; format: functional; conditions: NRRL B-36, 24 h; summary of the method: as §1
[14] = test system: Escherichia coli; assay: Antibacterial activity against Escherichia coli 114 assessed as growth inhibition after 24 hrs by dilution tube method; format: functional; conditions: Escherichia coli, 114, 24 h; summary of the method: as §1
[15] = test system: Mycobacterium tuberculosis; assay: Antibacterial activity against Mycobacterium tuberculosis H37Rv assessed as growth inhibition by serial dilution method; format: functional
Summary of the method: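 M. tuberculosis H37Rv maintained on Lowenstein–Jensen medium; tested in Youman's medium by serial dilution.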

`Cc1cc(OCCCC[N+](C)(C)Cc2ccco2)c(C(C)C)cc1Cl.[Br-]` showed an MIC [1] of 100 µg/mL, an MIC [2] of 25 µg/mL and an MIC [3] greater than 200 µg/mL. It also gave an MIC [4] greater than 200 µg/mL, an MIC [5] greater than 200 µg/mL and an MIC [6] greater than 200 µg/mL. The MIC [7] was greater than 200 µg/mL, the MIC [8] was 25 µg/mL and the MIC [9] was 25 µg/mL. The MIC [10] was 7.5 µg/mL, the MIC [11] was 10 µg/mL and the MIC [12] was greater than 200 µg/mL. For the same compound, the MIC [13] was 25 µg/mL, the MIC [14] was greater than 200 µg/mL and the MIC [15] was 10 µg/mL.
`Cc1ccc(C[N+](C)(C)CCCCCCOc2c(Br)cc(Br)cc2Br)o1.[Br-]` showed an MIC [1] greater than 200 µg/mL, an MIC [2] of 10 µg/mL and an MIC [3] greater than 200 µg/mL. It also gave an MIC [4] greater than 200 µg/mL, an MIC [5] greater than 200 µg/mL and an MIC [6] greater than 200 µg/mL. For the same compound, the MIC [7] was 75 µg/mL, the MIC [8] was 5 µg/mL and the MIC [9] was 7.5 µg/mL. For the same compound, the MIC [10] was 2.5 µg/mL, the MIC [11] was 5 µg/mL and the MIC [12] was 75 µg/mL. For the same compound, the MIC [13] was 25 µg/mL, the MIC [14] was greater than 200 µg/mL and the MIC [15] was 10 µg/mL.
In the case of `C[N+](C)(CCCCCCCCCCCCCCOc1c(Br)cc(Br)cc1Br)Cc1ccc(Br)o1.Cc1ccc(S(=O)(=O)[O-])cc1`, the MIC [1] is reported as greater than 200 µg/mL, the MIC [2] is reported as 200 µg/mL and the MIC [3] is reported as greater than 200 µg/mL. It also gave an MIC [4] greater than 200 µg/mL, an MIC [5] of 200 µg/mL and an MIC [6] greater than 200 µg/mL. It also gave an MIC [7] greater than 200 µg/mL, an MIC [8] of 100 µg/mL and an MIC [9] of 100 µg/mL. For the same compound, the MIC [10] was 50 µg/mL, the MIC [11] was 100 µg/mL and the MIC [12] was 200 µg/mL. It also gave an MIC [13] of 200 µg/mL, an MIC [14] greater than 200 µg/mL and an MIC [15] of 200 µg/mL.
With `Cc1ccc(C[N+](C)(C)CCCCOc2cc(C)c(Cl)cc2C(C)C)o1.[Br-]` the MIC [1] was 50 µg/mL, the MIC [2] was 25 µg/mL and the MIC [3] was 50 µg/mL. It also gave an MIC [4] greater than 200 µg/mL, an MIC [5] of 25 µg/mL and an MIC [6] greater than 200 µg/mL. It also gave an MIC [7] of 100 µg/mL, an MIC [8] of 25 µg/mL and an MIC [9] of 25 µg/mL. It also gave an MIC [10] of 5 µg/mL, an MIC [11] of 5 µg/mL and an MIC [12] of 100 µg/mL. For the same compound, the MIC [13] was 50 µg/mL, the MIC [14] was greater than 200 µg/mL and the MIC [15] was 10 µg/mL.
With `C[N+](C)(CCCCCCCOc1c(Br)cc(Br)cc1Br)Cc1ccc([N+](=O)[O-])o1.[Br-]` the MIC [1] was greater than 200 µg/mL, the MIC [2] was 5 µg/mL and the MIC [3] was greater than 200 µg/mL. It also gave an MIC [4] greater than 200 µg/mL, an MIC [5] greater than 200 µg/mL and an MIC [6] greater than 200 µg/mL. The MIC [7] was greater than 200 µg/mL, the MIC [8] was 7.5 µg/mL and the MIC [9] was 7.5 µg/mL. The MIC [10] was 3 µg/mL, the MIC [11] was 5 µg/mL and the MIC [12] was greater than 200 µg/mL. It also gave an MIC [13] of 25 µg/mL, an MIC [14] greater than 200 µg/mL and an MIC [15] of 10 µg/mL.
`C[N+](C)(CCCCCCOc1c(Br)cc(Br)cc1Br)Cc1ccco1.[Br-]` gave an MIC [1] of 50 µg/mL, an MIC [2] of 25 µg/mL and an MIC [3] of 100 µg/mL. For the same compound, the MIC [4] was 100 µg/mL, the MIC [5] was 100 µg/mL and the MIC [6] was 100 µg/mL. It also gave an MIC [7] of 50 µg/mL, an MIC [8] of 25 µg/mL and an MIC [9] of 25 µg/mL. The MIC [10] was 5 µg/mL, the MIC [11] was 7.5 µg/mL and the MIC [12] was greater than 200 µg/mL. It also gave an MIC [13] of 50 µg/mL, an MIC [14] greater than 200 µg/mL and an MIC [15] of 25 µg/mL.
Compound `Cc1cc(OCCCCCCC[N+](C)(C)Cc2ccc(Br)o2)c(C(C)C)cc1Cl.[Br-]` has an MIC [1] of 50 µg/mL, an MIC [2] of 25 µg/mL and an MIC [3] greater than 200 µg/mL. For the same compound, the MIC [4] was greater than 200 µg/mL, the MIC [5] was greater than 200 µg/mL and the MIC [6] was greater than 200 µg/mL. The MIC [7] was greater than 200 µg/mL, the MIC [8] was 10 µg/mL and the MIC [9] was 7.5 µg/mL. For the same compound, the MIC [10] was 3 µg/mL, the MIC [11] was 7.5 µg/mL and the MIC [12] was greater than 200 µg/mL. It also gave an MIC [13] of 7.5 µg/mL, an MIC [14] greater than 200 µg/mL and an MIC [15] of 7.5 µg/mL.
`Cc1cc(OCCC[N+](C)(C)Cc2ccc(Br)o2)c(C(C)C)cc1Cl.[Br-]` showed an MIC [1] greater than 200 µg/mL, an MIC [2] of 50 µg/mL and an MIC [3] greater than 200 µg/mL. The MIC [4] was 100 µg/mL, the MIC [5] was 100 µg/mL and the MIC [6] was greater than 200 µg/mL. For the same compound, the MIC [7] was 100 µg/mL, the MIC [8] was 10 µg/mL and the MIC [9] was 10 µg/mL. The MIC [10] was 4 µg/mL, the MIC [11] was 7.5 µg/mL and the MIC [12] was 100 µg/mL. The MIC [13] was 25 µg/mL, the MIC [14] was greater than 200 µg/mL and the MIC [15] was 10 µg/mL.
Compound `C[N+](C)(CCCOc1c(Br)cc(Br)cc1Br)Cc1ccc([N+](=O)[O-])o1.[Br-]` has an MIC [1] greater than 200 µg/mL, an MIC [2] of 200 µg/mL and an MIC [3] greater than 200 µg/mL. For the same compound, the MIC [4] was greater than 200 µg/mL, the MIC [5] was greater than 200 µg/mL and the MIC [6] was greater than 200 µg/mL. It also gave an MIC [7] of 200 µg/mL, an MIC [8] of 50 µg/mL and an MIC [9] of 200 µg/mL. For the same compound, the MIC [10] was 25 µg/mL, the MIC [11] was 25 µg/mL and the MIC [12] was greater than 200 µg/mL. The MIC [13] was 100 µg/mL, the MIC [14] was greater than 200 µg/mL and the MIC [15] was 50 µg/mL.
